{"source": "ChEMBL document CHEMBL1136924", "about": "(J Med Chem, 2009)", "key": {"[1]": {"molecular_target": "T1, 5-hydroxytryptamine receptor 3A (Cavia porcellus, UniProt O70212)", "T1 sequence (O70212 whole entry)": "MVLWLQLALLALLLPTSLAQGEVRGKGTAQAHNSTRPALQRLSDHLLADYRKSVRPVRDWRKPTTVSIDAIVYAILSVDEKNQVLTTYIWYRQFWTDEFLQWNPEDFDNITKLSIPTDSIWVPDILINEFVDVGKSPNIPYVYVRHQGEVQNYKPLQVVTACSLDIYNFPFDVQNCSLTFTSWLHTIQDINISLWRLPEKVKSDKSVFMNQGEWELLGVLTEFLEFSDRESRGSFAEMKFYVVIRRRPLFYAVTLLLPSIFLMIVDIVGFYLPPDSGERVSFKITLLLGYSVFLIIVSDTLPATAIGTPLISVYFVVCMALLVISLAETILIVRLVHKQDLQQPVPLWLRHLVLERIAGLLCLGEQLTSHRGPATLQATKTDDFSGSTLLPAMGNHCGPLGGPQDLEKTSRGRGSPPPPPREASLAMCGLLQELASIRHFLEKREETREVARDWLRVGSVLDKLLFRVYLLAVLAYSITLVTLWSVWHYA", "test": "Antagonist activity at 5HT3 receptor in spontaneously beating guinea pig right atrium assessed as inhibition of serotonin-induced maximum response by noncompetitive binding assay", "assay_type": "tissue-based, Cardiac atrium", "summary_of_the_method": "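Spontaneously beating guinea pig right atrium; 5-HT concentration-response curves (0.001-1.0 µM) before and after 30 min antagonist exposure at three concentrations. IC50 is inhibition of 50% of maximal 5-HT response, Probit analysis, n = 4-6.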"}, "Rattus norvegicus [2]": {"system": "Rattus norvegicus", "test": "Agonist activity at 5HT3 receptor in iv dosed urethane-anesthetized Sprague-Dawley rat assessed as induction of bradycardia measured after 5 to 30 mins post-treatment by von Bezold-Jarisch reflex test", "assay_type": "functional"}, "[3]": {"molecular_target": "T2, 5-hydroxytryptamine receptor 3A (Cavia porcellus) (UniProt O70212)", "T2 sequence (whole entry)": "T1 sequence (O70212 whole entry)", "test": "Agonist activity at 5HT3 receptor in voltage-stimulated guinea pig left atrium assessed as positive inotropic potency at 100 uM", "assay_type": "functional, tissue-based", "conditions": "Cardiac atrium", "summary_of_the_method": "(§1)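 Guinea pig left and right atria were hung in a 15 mL bath of PSS (pH 7.4, 95% O2-5% CO2, 35 °C) with ketanserin 1 µM. The right atrium beat spontaneously; the left was paced at 1 Hz. Cumulative doses (0.1-100 µM; DMSO ≤0.3%) were added after 45-60 min stabilization. Rate or isometric force was recorded. EC50 came from Probit analysis, n≥4. Intrinsic activity was taken relative to 5-HT.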"}, "[4]": {"molecular_target": "T3, 5-hydroxytryptamine receptor 3A (Rattus norvegicus, UniProt P35563)", "T3 sequence (P35563 whole entry)": "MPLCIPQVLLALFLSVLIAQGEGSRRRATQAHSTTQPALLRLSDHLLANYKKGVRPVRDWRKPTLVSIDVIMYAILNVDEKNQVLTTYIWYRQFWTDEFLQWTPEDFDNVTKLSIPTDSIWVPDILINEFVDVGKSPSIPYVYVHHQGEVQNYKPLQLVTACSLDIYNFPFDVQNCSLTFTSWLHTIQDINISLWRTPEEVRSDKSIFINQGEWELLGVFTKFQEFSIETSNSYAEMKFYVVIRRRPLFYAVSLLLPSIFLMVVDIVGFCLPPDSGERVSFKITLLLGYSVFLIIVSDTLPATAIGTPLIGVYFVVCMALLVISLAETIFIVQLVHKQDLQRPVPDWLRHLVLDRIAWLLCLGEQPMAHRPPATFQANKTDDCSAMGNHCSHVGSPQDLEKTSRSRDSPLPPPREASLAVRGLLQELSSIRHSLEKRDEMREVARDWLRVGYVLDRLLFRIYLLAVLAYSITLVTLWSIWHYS", "test": "Displacement of [3H]LY278584 from 5HT3 receptor in rat cortical homogenate"}, "Rattus norvegicus [5]": {"system": "Rattus norvegicus", "test": "Antagonist activity at 5HT3 receptor in urethane-anesthetized Sprague-Dawley rat assessed as effect on 1-phenylbiguanide-induced bradycardia at 36 ug/kg, iv administered 5 mins before 1-phenylbiguanide challenge measured after 5 to 30 mins post-treatment by von Bezold-Jarisch reflex test", "assay_type": "functional, organism-based"}, "[6]": {"molecular_target": "T2, 5-hydroxytryptamine receptor 3A (Cavia porcellus)", "test": "Agonist activity at 5HT3 receptor in guinea pig thoracic aorta assessed as positive contractility potency at 100 uM", "assay_type": "functional, tissue-based", "summary_of_the_method": "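Guinea pig aortic helicoidal strips in PSS at 35 °C, aerated, under 1 g resting force, washed every 20 min for 1 h. Compounds added cumulatively 0.1-100 µM (DMSO vehicle); isometric contraction recorded.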"}, "[7]": {"molecular_target": "T2, 5-hydroxytryptamine receptor 3A (Cavia porcellus)", "test": "Agonist activity at 5HT3 receptor in spontaneously beating guinea pig right atrium assessed as positive chronotropic potency at 100 uM", "assay_type": "functional, tissue-based", "conditions": "Cardiac atrium", "summary_of_the_method": "as §1"}, "[8]": {"test": "Ratio of drug level in brain to plasma in rat at 5 mg/kg", "assay_type": "ADME, organism-based", "set-up": "dose 5 mg/kg"}, "[9]": {"molecular_target": "T2, 5-hydroxytryptamine receptor 3A (Cavia porcellus)", "test": "Agonist activity at 5HT3 receptor in voltage-stimulated guinea pig left atrium assessed as positive inotropic potency", "assay_type": "functional, tissue-based", "conditions": "Cardiac atrium", "summary_of_the_method": "(§2)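 Isolated guinea pig atria in PSS (Tyrode) with ketanserin 1 µM, 95% O2-5% CO2, pH 7.4, 35 °C. Right atrium beating spontaneously (rate); left atrium paced 1 Hz, 0.6-0.8 ms pulses near 50% threshold (force). Isometric recording after 45-60 min stabilization.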"}, "[10]": {"molecular_target": "T2, 5-hydroxytryptamine receptor 3A (Cavia porcellus)", "test": "Agonist activity at 5HT3 receptor in spontaneously beating guinea pig right atrium assessed as positive chronotropic potency", "assay_type": "functional, tissue-based", "conditions": "Cardiac atrium", "summary_of_the_method": "as §2"}, "[11]": {"molecular_target": "T2, 5-hydroxytryptamine receptor 3A (Cavia porcellus)", "conditions": "Thoracic aorta"}, "[12]": {"molecular_target": "T1, 5-hydroxytryptamine receptor 3A", "test": "Antagonist activity at 5HT3 receptor in spontaneously beating guinea pig right atrium assessed as inhibition of serotonin-induced maximum response by competitive binding assay", "set-up": "species or system Cardiac atrium", "conditions": "read-out: pA2 (converted)"}, "Rattus norvegicus [13]": {"system": "Rattus norvegicus", "test": "Antagonist activity at 5HT3 receptor in iv dosed urethane-anesthetized Sprague-Dawley rat assessed as inhibition of 1-phenylbiguanide-induced bradycardia administered 5 mins before 1-phenylbiguanide challenge measured after 5 to 30 mins post-treatment by von Bezold-Jarisch reflex test", "assay_type": "functional"}, "Rattus norvegicus [14]": {"system": "Rattus norvegicus", "test": "Antagonist activity at 5HT3 receptor in urethane-anesthetized Sprague-Dawley rat assessed as attenuation of 1-phenylbiguanide-induced bradycardia at 50 ug/kg, iv administered 5 mins before 1-phenylbiguanide challenge measured after 30 mins post-treatment by von Bezold-Jarisch reflex test", "assay_type": "functional", "set-up": "scale not given: the % may be the effect or the level left"}, "Rattus norvegicus [15]": {"system": "Rattus norvegicus", "test": "Antagonist activity at 5HT3 receptor in urethane-anesthetized Sprague-Dawley rat assessed as prevention of 1-phenylbiguanide-induced bradycardia at 1 ug/kg, iv administered 5 mins before 1-phenylbiguanide challenge measured after 5 mins post-treatment by von Bezold-Jarisch reflex test", "assay_type": "functional", "set-up": "scale not given: the % may be the effect or the level left"}, "[16]": {"molecular_target": "T2, 5-hydroxytryptamine receptor 3A (Cavia porcellus)", "test": "Intrinsic activity at 5HT3 receptor in voltage-stimulated guinea pig left atrium assessed as positive inotropic potency relative to serotonin", "assay_type": "tissue-based", "conditions": "Cardiac atrium", "summary_of_the_method": "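Electrically paced guinea pig left atrium (1 Hz) in PSS containing ketanserin 1 µM, pH 7.4, 35 °C. Contractile force recorded isometrically while cumulative concentrations of 0.1-100 µM were added (DMSO ≤0.3%). Intrinsic activity is expressed as the maximal response relative to that of 5-HT.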"}, "Rattus norvegicus [17]": {"system": "Rattus norvegicus", "test": "Agonist activity at 5HT3 receptor in urethane-anesthetized Sprague-Dawley rat assessed as decrease in heart rate at 40 ug/kg, iv up to 30 seconds post-treatment by von Bezold-Jarisch reflex test", "assay_type": "functional", "set-up": "scale not given: the % may be the effect or the level left"}}, "note": "The source made the active and inactive calls."}
{"smiles": "O=C(O)CN1CCN(c2nc3cc(F)ccc3n3cccc23)CC1", "values": [{"measurement": "IC50", "setting": "[1]", "value": 1910, "unit": "nM"}, {"measurement": "ED50", "setting": "Rattus norvegicus [2]", "value": 0.036, "unit": "mg/kg"}, {"measurement": "pD2", "setting": "[3]", "value": "inactive"}, {"measurement": "Ki", "setting": "[4]", "value": 11.7, "unit": "nM"}, {"measurement": "Activity", "setting": "Rattus norvegicus [5]", "value": "inactive"}, {"measurement": "pD2", "setting": "[6]", "value": "inactive"}, {"measurement": "pD2", "setting": "[7]", "value": "inactive"}]}
{"smiles": "O=C(O)CN1CCN(c2nc3cccc(F)c3n3cccc23)CC1", "values": [{"measurement": "Kp", "setting": "[8]", "value": 0.1}]}
{"smiles": "NCCc1c[nH]c2ccc(O)cc12", "values": [{"measurement": "pD2", "setting": "[9]", "value": 6.85}, {"measurement": "pD2", "setting": "[10]", "value": 5.78}, {"measurement": "pD2", "setting": "[11]", "value": 4.19}]}
{"smiles": "CN1[C@@H]2CC[C@H]1C[C@@H](OC(=O)c1c[nH]c3ccccc13)C2", "note": "[TROPISETRON]", "values": [{"measurement": "Kb", "setting": "[12]", "value": 30.2, "unit": "nM"}, {"measurement": "pD2", "setting": "[3]", "value": "inactive"}, {"measurement": "pD2", "setting": "[6]", "value": "inactive"}, {"measurement": "pD2", "setting": "[7]", "value": "inactive"}]}
{"smiles": "NC(=O)CN1CCN(c2nc3cc(F)ccc3n3cccc23)CC1", "values": [{"measurement": "IC50", "setting": "[1]", "value": 11200, "unit": "nM"}, {"measurement": "pD2", "setting": "[3]", "value": "inactive"}, {"measurement": "Ki", "setting": "[4]", "value": 7.3, "unit": "nM"}, {"measurement": "pD2", "setting": "[6]", "value": "inactive"}, {"measurement": "ID50", "setting": "Rattus norvegicus [13]", "value": "Dose-dependent effect"}, {"measurement": "ED50", "setting": "Rattus norvegicus [13]; read-out: ID50 (the source's name)", "value": 0.075, "unit": "mg/kg"}, {"measurement": "Activity", "setting": "Rattus norvegicus [14]", "value": 35, "unit": "%"}, {"measurement": "pD2", "setting": "[7]", "value": "inactive"}]}
{"smiles": "COc1cc(N)c(Cl)cc1C(=O)NC1CN2CCC1CC2", "note": "(configuration not stated) [ZACOPRIDE]", "values": [{"measurement": "Activity", "setting": "Rattus norvegicus [15]", "value": 100, "unit": "%"}]}
{"smiles": "N=C(N)NC(=N)Nc1ccccc1", "note": "[PHENYL BIGUANIDE]", "values": [{"measurement": "Intrinsic activity", "setting": "[16]", "value": 1}, {"measurement": "Activity", "setting": "Rattus norvegicus [17]", "value": 64, "unit": "%"}, {"measurement": "pD2", "setting": "[9]", "value": 4.31}]}
